Our source for the selectivity ratio and IC50 values is ChEMBL document CHEMBL2346607, “Borrelidin analogues with antimalarial activity: design, synthesis and biological evaluation against Plasmodium falciparum parasites” (Bioorg Med Chem Lett, 2013).

Series [1] in a line: Selectivity index, ratio of IC50 for human […] cells to IC50 for Plasmodium falciparum FCR-3. It is filed as toxicity, cell-based. The settings on record: […] cells (cytotoxicity) versus Plasmodium falciparum FCR-3, read-out: Ratio IC50. Summed up: (§1)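 SI is the MRC-5 cytotoxicity IC50 (ng/mL) divided by the antimalarial IC50 (ng/mL) against the FCR3 or K1 strain. Both IC50s come from the same in vitro test series.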

Series [2] can be described thus: Selectivity index, ratio of IC50 for human […] cells to IC50 for Plasmodium falciparum K1. It is filed as toxicity, cell-based. As to conditions: MCR5 cells (cytotoxicity) versus Plasmodium falciparum K1, read-out: Ratio IC50. Summed up: as §1
Series [3] can be described thus: Cytotoxicity against human […] cells after 7 days by MTT assay. It is filed as cell-based. The settings on record: 168 h. The gist of the method:
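Cytotoxicity was tested on MRC-5, a human diploid embryonic cell line. The value is reported as an IC50 in ng/mL.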
(Tetrazolium dyes change colour on reduction, which living cells bring about.)

The subject of series [4] is Plasmodium falciparum. The series is described as follows: Antimalarial activity against Plasmodium falciparum K1 infected in human erythrocytes after 72 hrs by lactate dehydrogenase assay. The series is classed as functional, organism-based. The settings on record: K1, 72 h. The gist of the method: (§2)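 In vitro assay against the P. falciparum strains K1 (drug-resistant) and FCR3 (drug-sensitive). The value is reported as an IC50 in ng/mL.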

For series [5], the system named is Plasmodium falciparum. The series is described as follows: Antimalarial activity against Plasmodium falciparum FCR-3 infected in human erythrocytes after 72 hrs by lactate dehydrogenase assay. It is filed as functional, cell-based. As to conditions: FCR-3/Gambia. The gist of the method:
as §2

SMILES strings stand for the structures. Values after ≈ are worked out from the molar mass of the structure shown.

Usually IC50 stands for the midpoint of a concentration-inhibition curve. Turning to `C#CCOC(=O)[C@@H]1CCC[C@H]1[C@@H]1C/C=C/C=C(/C#N)[C@H](O)[C@@H](C)C[C@H](C)C[C@H](C)C[C@H](C)[C@@H](O)CC(=O)O1`, the selectivity ratio stood at 240 in series [1] and 462 in series [2]. The values for the IC50 (in series [3]; in the series on Plasmodium falciparum [4]; in the series with Plasmodium falciparum [5]) were 1.2 µg/mL (≈ 2.27 µM), 0.0026 µg/mL (≈ 0.00493 µM) and 0.005 µg/mL (≈ 0.00948 µM), respectively.
The like results for `C[C@@H]1C[C@H](C)C[C@H](C)[C@@H](O)CC(=O)O[C@H]([C@@H]2CCC[C@H]2C(=O)OCc2cn(C34CC5CC(CC(C5)C3)C4)nn2)C/C=C/C=C(/C#N)[C@H](O)[C@@H](C)C1` were, in that order, 16, 39, 2.7 µg/mL (≈ 3.83 µM), 0.07 µg/mL (≈ 0.0993 µM) and 0.168 µg/mL (≈ 0.238 µM).
As to `C[C@@H]1C[C@H](C)C[C@H](C)[C@@H](O)CC(=O)O[C@H]([C@@H]2CCC[C@H]2C(=O)OCc2ccccc2)C/C=C/C=C(/C#N)[C@H](O)[C@@H](C)C1`, the selectivity ratio in series [1] was found to be 198; in series [2] it was 165. In addition, the results for the IC50 (in series [3]; in the series on Plasmodium falciparum [4]; with Plasmodium falciparum [5]) were 4.05 µg/mL (≈ 6.99 µM), 0.0246 µg/mL (≈ 0.0424 µM) and 0.0205 µg/mL (≈ 0.0354 µM), respectively.
